ChEMBL document CHEMBL4422612, “Small Molecule Inhibitor that Stabilizes the Autoinhibited Conformation of the Oncogenic Tyrosine Phosphatase SHP2” (J Med Chem, 2019)
Changes are numbered by the printed parent chain. Active and inactive are the calls of the source. The calls are words filed in the database; no cut-off is given here.

What was measured:
[1] = target: T1, Tyrosine-protein phosphatase non-receptor type 11 (Homo sapiens) (UniProt Q06124); assay: Binding affinity to His-tagged SHP2 (unknown origin) assessed as melting temperature at 10 uM measured every 50 secs by thermal shift assay (reference value: 43.5 +/- 0.95 degC)
T1 sequence (whole entry): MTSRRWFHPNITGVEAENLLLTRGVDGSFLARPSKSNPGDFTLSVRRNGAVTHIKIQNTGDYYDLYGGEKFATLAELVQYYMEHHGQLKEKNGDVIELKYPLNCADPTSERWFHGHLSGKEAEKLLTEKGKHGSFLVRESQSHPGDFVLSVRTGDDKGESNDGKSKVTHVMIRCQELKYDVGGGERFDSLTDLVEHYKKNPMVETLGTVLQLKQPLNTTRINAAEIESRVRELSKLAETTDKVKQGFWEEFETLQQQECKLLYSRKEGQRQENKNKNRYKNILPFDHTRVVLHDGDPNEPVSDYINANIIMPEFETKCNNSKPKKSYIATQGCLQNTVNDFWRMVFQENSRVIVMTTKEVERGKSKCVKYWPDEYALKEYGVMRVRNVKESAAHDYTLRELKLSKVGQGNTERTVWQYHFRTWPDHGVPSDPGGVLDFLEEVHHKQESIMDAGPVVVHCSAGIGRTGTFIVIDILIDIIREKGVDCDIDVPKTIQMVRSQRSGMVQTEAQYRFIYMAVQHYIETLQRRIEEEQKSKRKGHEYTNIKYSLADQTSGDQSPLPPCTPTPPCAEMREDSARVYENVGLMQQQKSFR

[2] = target: T1, Tyrosine-protein phosphatase non-receptor type 11 (Homo sapiens); assay: Binding affinity to His-tagged SHP2 (unknown origin) assessed as melting temperature at 60 uM measured every 50 secs by thermal shift assay (reference value: 43.5 +/- 0.95 degC)
[3] = test system: T2, Tyrosine-protein phosphatase non-receptor type 11 (Mus musculus), P35235 [E76K]; assay: Inhibition of Ptpn11 E76K mutant in Ptpn11 E76K mutant /Mx1-Cre containing mouse bone marrow cells assessed as reduction in GM-CSF-induced colony forming units at 1.25 to 5 uM after 7 days by inverted microscopy
T2 sequence (whole entry): T1 sequence (whole entry) with E76K, M450V, A550V, K590R
Summary of the method: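 Bone marrow from Ptpn11 E76K/+/Mx1-Cre+ and +/+/Mx1-Cre+ mice, 2×10⁴ cells/mL, in 0.9% methylcellulose IMDM with 30% FBS and GM-CSF 1.0 ng/mL, plus compound or DMSO. CFU-GM and CFU-M counted at day 7, normalized to WT DMSO colonies. Mean ± SD of three experiments.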

[4] = test system: T3, Tyrosine-protein phosphatase non-receptor type 11 (Homo sapiens), Q06124 [E76K]; assay: Inhibition of Ptpn11 E76K mutant in bone marrow cells isolated from JMML patient assessed as inhibition of GM-CSF-induced colony forming units at 1.25 to 5 uM after 14 days by inverted microscopy; format: cell-based
T3 sequence (whole entry): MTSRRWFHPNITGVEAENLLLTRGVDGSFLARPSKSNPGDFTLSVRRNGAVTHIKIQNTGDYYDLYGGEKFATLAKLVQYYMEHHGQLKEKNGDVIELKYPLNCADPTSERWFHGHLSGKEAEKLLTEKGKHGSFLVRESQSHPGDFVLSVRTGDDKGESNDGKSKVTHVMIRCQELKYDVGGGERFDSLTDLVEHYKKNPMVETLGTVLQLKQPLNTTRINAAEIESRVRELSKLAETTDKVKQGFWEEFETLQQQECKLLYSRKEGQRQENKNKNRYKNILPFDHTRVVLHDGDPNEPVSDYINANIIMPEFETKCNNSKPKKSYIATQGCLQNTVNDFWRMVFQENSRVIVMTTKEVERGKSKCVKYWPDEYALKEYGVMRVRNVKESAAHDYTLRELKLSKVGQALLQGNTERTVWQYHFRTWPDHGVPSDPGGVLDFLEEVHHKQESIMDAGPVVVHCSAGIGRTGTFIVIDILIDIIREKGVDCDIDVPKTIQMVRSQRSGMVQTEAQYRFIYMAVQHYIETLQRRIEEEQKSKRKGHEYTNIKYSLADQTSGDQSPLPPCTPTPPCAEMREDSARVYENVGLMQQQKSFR
Summary of the method: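 JMML patient splenocytes, marrow or blood cells (PTPN11 E76K/+), 5×10⁴ cells/mL, with healthy apheresis controls. Plated in 0.9% methylcellulose IMDM with 30% FBS, glutamine, β-mercaptoethanol and GM-CSF 1.0 ng/mL, plus compound or DMSO. Myeloid colonies counted at 14 days, 37 °C, 5% CO2, normalized to DMSO.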

[5] = target: T1, Tyrosine-protein phosphatase non-receptor type 11 (Homo sapiens); assay: Inhibition of wild type recombinant human SHP2 at 50 uM using H-Glu-Phe-pTyr-Ala-Glu-Val-Gly-Arg-Ser-Pro-Pro-Asp-Pro-Ala-Lys as substrate preincubated for 30 mins followed by substrate addition and measured after 30 mins by Malachite Green-reagent based assay
Summary of the method: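 Full-length SHP2 or SHP1 (0.1 µg) preincubated with compound 30 min at room temperature in 25 mM Tris-HCl pH 7.4, 50 mM NaCl, 5 mM DTT, 2.5 mM EDTA. Phospho-peptide substrate added to 50 µM final; 30 min at 30 °C. Released phosphate read by Malachite Green at OD620. IC50 from six concentrations; three experiments.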

[6] = target: T1, Tyrosine-protein phosphatase non-receptor type 11 (Homo sapiens); assay: Stable inhibition of human wild-type full length SHP2 at 5 to 20 uM using H-Glu-Phe-pTyr-Ala-Glu-Val-Gly-Arg-Ser-ProPro-Asp-Pro-Ala-Lys as substrate followed by 3 times wash out with phosphate buffer by phosphatase assay
[7] = test system: T3, Tyrosine-protein phosphatase non-receptor type 11 (Homo sapiens), Q06124 [E76K]; assay: Inhibition of recombinant full length human GST-tagged SHP2 E76K mutant using phospho-peptide as substrate pre-incubated for 30 mins before substrate addition and measured after 30 mins

CCOc1cc(O)c(C(=O)/C=C/c2ccc(Cl)cc2Cl)cc1CN1CCC=C(n2c(=O)[nH]c3ccccc32)C1
Tm [1]: 47.2 °C | Tm [2]: 48.2 °C | inhibition [3]: Active | inhibition [4]: Active | inhibition [5]: Active | inhibition [6]: Active | inhibition [7]: Dose-dependent effect
